From paper PMC13386513 (Journal of medicinal chemistry, 2025)

Columns and labels:
[1] = tested on: TNFα, IL1β, IRF3 expression in SH-SY5Y cells; assay: qRT-PCR of pro-inflammatory factors in p-tau-treated cells; format: cell-based, human; details: p-tau 0.5 μM plus ligand 5 μM, 24 h
[2] = tested on: SH-SY5Y cells; assay: Cytotoxicity of the ligands alone, cell viability; format: cell-based; details: 8 μM
[3] = molecular target: p-tau (Homo sapiens, UniProt P10636); assay: Transmission electron microscopy of p-tau; details: p-tau 10 μM, 24 h incubation, 37 °C, Tris pH 7.4
p-tau, sequence (P10636 1-412 isoform P10636-7): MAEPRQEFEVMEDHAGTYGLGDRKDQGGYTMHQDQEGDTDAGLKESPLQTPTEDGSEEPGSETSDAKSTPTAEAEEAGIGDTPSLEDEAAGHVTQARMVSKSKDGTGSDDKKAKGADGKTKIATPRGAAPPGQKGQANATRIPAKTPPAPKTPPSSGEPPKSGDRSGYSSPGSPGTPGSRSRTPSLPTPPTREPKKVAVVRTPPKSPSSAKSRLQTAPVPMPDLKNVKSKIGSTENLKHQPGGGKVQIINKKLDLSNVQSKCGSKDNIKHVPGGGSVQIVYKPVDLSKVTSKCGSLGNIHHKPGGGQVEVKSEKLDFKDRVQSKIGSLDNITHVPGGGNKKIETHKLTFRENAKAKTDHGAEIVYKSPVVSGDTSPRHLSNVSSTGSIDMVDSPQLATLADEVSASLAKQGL

[4] = tested on: p-tau-treated SH-SY5Y cells; assay: Cytoprotective activity against p-tau, cell viability; format: cell-based, human; details: 0.5 μM p-tau overnight, compound 8 μM
Method in brief: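 SH-SY5Y cells (passage 8–19; EMEM/F12, 10% FBS, 1% Pen-Strep) seeded 40,000/well in 24-well plates and grown overnight. Pretreated with test compound for 12 h, then exposed overnight to recombinant p-tau (E. coli BL21-expressed, heat-treated, TEV-cleaved). CCK-8 added for 2 h at 37 °C; OD read at 450 nm. Normalized to no-treatment mean; relative viability expressed against p-tau-only treatment.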

[5] = tested on: Xbp1s, P58ipk, ATF4 expression in SH-SY5Y cells; assay: qRT-PCR of ER stress response induced by tunicamycin or thapsigargin; format: cell-based, human; details: 24 h
[6] = tested on: ATF4, CHOP, GADD34, TRB3 expression in SH-SY5Y cells; assay: qRT-PCR of ER stress-associated pro-apoptotic factors in p-tau-treated cells; format: cell-based, human; details: p-tau 0.5 μM plus ligand 5 μM, 24 h
[7] = tested on: spliced Xbp1 mRNA, BiP, ERdj4 expression in SH-SY5Y cells; assay: qRT-PCR of ER stress markers and UPR mediators in p-tau-treated cells; format: cell-based, human; details: p-tau 0.5 μM plus ligand 5 μM, 24 h
[8] = tested on: p-tau-treated SH-SY5Y cells; assay: Cell morphology by contrast microscopy; format: cell-based, human; details: p-tau 0.5 μM plus ligand 1 5 μM, 24 h
[9] = tested on: heparanase; details: previous report; cited from earlier work

SMILES	p-tau-induced inflammatory response (IL1β, TNFα, IRF3 expression) [1]	cytotoxicity of the compound alone [2]	morphology of p-tau (TEM) [3]	relative viability [4]	Tg-induced ER stress response (Xbp1s, P58ipk, ATF4) ([5]; Tg 0.5 μM plus ligand 1 5 μM)	Tm-induced ER stress response (Xbp1s, P58ipk, ATF4) ([5]; Tm 5 μg/mL plus ligand 1 5 μM)	expression of ATF4, CHOP, GADD34 and TRB3 [6]	expression of spliced Xbp1 mRNA, BiP and ERdj4 (p-tau-induced ER stress response/UPR) [7]	cell density and morphology [8]	heparanase inhibition [9]
COC(=O)[C@]12CCC(C)(C)C[C@H]1C1=CCC3[C@@]4(C)CC[C@H](O[C@@H]5O[C@H](COS(=O)(=O)O)[C@@H](O[C@@H]6O[C@H](C(=O)O)[C@@H](O[C@H]7O[C@H](COS(=O)(=O)O)[C@@H](O)[C@H](O)[C@H]7NS(=O)(=O)O)[C@H](O)[C@H]6O)[C@H](O)[C@H]5NS(=O)(=O)O)C(C)(C)C4CC[C@@]3(C)C1(C)CC2 (stereo partly drawn) [Compound 1, 3β-(2-N-Sulfo-2-deoxy-6-O-sulfo-α-D-glucopyranosyl-(1 → 4)-β-D-glucopyranosyluronate-(1 → 4)-2-N-sulfo-2-deoxy-6-O-sulfo-β-D-glucopyranosyloxy)-methyloleanolate]	able to protect cells	did not exhibit cytotoxicity	reorganization of p-tau from an amorphous structure into more ordered clusters	around 0.6	failed to attenuate	failed to attenuate	significantly lowered	strong protective effects	remarkably recovered cell density and morphology	
O=C(O)[C@H]1O[C@@H](O[C@H]2[C@H](O)[C@@H](NS(=O)(=O)O)[C@H](OCCNS(=O)(=O)O)O[C@@H]2COS(=O)(=O)O)[C@H](O)[C@@H](O)[C@@H]1O[C@H]1O[C@H](COS(=O)(=O)O)[C@@H](O)[C@H](O)[C@H]1NS(=O)(=O)O [Compound 2]	did not offer protection	did not exhibit cytotoxicity		0.3			did not reduce	did not offer protection		potent heparanase inhibitor
COC(=O)[C@]12CCC(C)(C)C[C@H]1C1=CCC3[C@@]4(C)CC[C@H](O)C(C)(C)C4CC[C@@]3(C)C1(C)CC2 (stereo partly drawn) [OAME, oleanolic acid methyl ester, reference compound]		did not exhibit cytotoxicity								
CN1CCc2cccc3c2[C@H]1Cc1ccc(O)c(O)c1-3 [apomorphine, reference compound]			reorganization of p-tau from an amorphous structure into more ordered clusters	0.7						
